Experimental data: ChEMBL document CHEMBL3244026, “Synthesis of 4'- and 5'-hydroxyoxprenolol:pharmacologically active ring-hydroxylated metabolites of oxprenolol” (J Med Chem, 1979)

Legend:
Format in all cases: tissue-based
Settings in all cases: Trachea
Cavia porcellus [1] = species: Cavia porcellus; assay: Antagonist activity at beta adrenergic receptor in guinea pig tracheal strips assessed as inhibition of isoproterenol-induced tracheal relaxation incubated 1 hr prior to testing
In short: (§1)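 Guinea pig tracheal strips in 10-mL baths, precontracted with carbachol 10^-7 M. Two cumulative isoproterenol dose-response curves per strip: control, then a 1 h wash, then antagonist added 1 h before the second curve. Dose ratio is the antilog of the difference in −log molar isoproterenol ED50. Apparent K_B = [antagonist]/(dose ratio − 1), using three antagonist concentrations (Furchgott).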

Cavia porcellus [2] = species: Cavia porcellus; assay: Antagonist activity at beta adrenergic receptor in guinea pig tracheal strips assessed as inhibition of 10^-7 M isoproterenol-induced tracheal relaxation incubated 1 hr prior to testing; in short: as §1
Cavia porcellus [3] = species: Cavia porcellus; assay: Antagonist activity at beta adrenergic receptor in guinea pig tracheal strips assessed as inhibition of 10^-6 M isoproterenol-induced tracheal relaxation incubated 1 hr prior to testing; in short: as §1
Cavia porcellus [4] = species: Cavia porcellus; assay: Antagonist activity at beta adrenergic receptor in guinea pig tracheal strips assessed as inhibition of 10^-5 M isoproterenol-induced tracheal relaxation incubated 1 hr prior to testing; in short: as §1

inhibition (Cavia porcellus [1]) | Kb (Cavia porcellus [2]) [nM] | Kb (Cavia porcellus [3]) [nM] | Kb (Cavia porcellus [4]) [nM] | Compound
Dose-dependent effect | 2.61 | 5.81 | – | C=CCOc1ccccc1OCC(O)CNC(C)C (stereo unspecified)
Dose-dependent effect | 26.5 | 45.5 | 122 | C=CCOc1cc(O)ccc1OCC(O)CNC(C)C (stereo unspecified)
Dose-dependent effect | 34.8 | 37.9 | 101 | C=CCOc1ccc(O)cc1OCC(O)CNC(C)C (stereo unspecified)
